# From PubChem
# PKA-R2B activ: activates the human PKA-R2B holoenzyme complex. PKA-R2B holoenzyme dissociation, Cy5-IP20 fluorescence polarization; R2B truncated from residue 108, S112A mutant; 0% DMSO only, 100% 113 µM cGMP. hit rate 0.079% among 340,000. activation, % at 11.4 µM;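 active = activation above a cutoff set at the mean over all compounds plus 3 SD, cut at about 18% in these data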;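 note: higher means more holoenzyme dissociation and a rise in polarization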
# Target sequence (P31323 whole entry, looked up, other chains not shown, the tested form may be a part): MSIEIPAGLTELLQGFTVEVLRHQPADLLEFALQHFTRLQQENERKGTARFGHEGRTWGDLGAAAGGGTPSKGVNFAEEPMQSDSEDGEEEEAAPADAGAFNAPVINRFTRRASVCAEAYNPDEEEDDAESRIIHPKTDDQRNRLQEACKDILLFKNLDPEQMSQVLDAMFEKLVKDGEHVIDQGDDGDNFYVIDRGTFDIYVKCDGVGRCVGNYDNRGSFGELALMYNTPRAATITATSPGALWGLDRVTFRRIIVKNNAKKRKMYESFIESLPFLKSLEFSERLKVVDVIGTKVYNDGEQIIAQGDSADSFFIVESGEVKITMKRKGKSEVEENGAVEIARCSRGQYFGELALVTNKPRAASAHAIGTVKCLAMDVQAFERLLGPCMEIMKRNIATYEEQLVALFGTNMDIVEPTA
# MsrA act: activates bovine MsrA enzyme; purified bovine MsrA, absorbance read-out; activation, % at 10.6 µM; hit rate 0.3% among 360,000; AID 602163; in the data active = activation above about 7.5%;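 note: 0% = vehicle and 100% = reference activator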
# VIM-2 inh: inhibitors of Pseudomonas aeruginosa VIM-2 metallo-beta-lactamase. AID 1527. purified VIM-2, nitrocefin hydrolysis, epi-absorbance fluorescence. inhibition, % at 5.6 µM. hit rate 0.89% among 290,000;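 active = inhibition above the mean of all tested compounds plus 3 SD, cutoff set per screening run, cut at about 7.5% in these data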;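 note: red hydrolysis product quenches plate fluorescence so inhibitors raise well fluorescence; 0% = enzyme with DMSO and 100% = DMSO without enzyme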
# IMP-1 inhibitor: inhibitors of Pseudomonas aeruginosa IMP-1 metallo-beta-lactamase; purified IMP-1, nitrocefin hydrolysis, epi-absorbance fluorescence; inhibition, % at 5.6 µM; hit rate 0.45% among 290,000;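 active = inhibition above the mean plus 3 SD of all compounds in the same screening run, cut at about 4.5% in these data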;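 note: 0% = IMP-1 with DMSO and 100% = DMSO wells lacking enzyme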
#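 System: Purified recombinant IMP-1 metallo-beta-lactamase enzyme | Measured by: Fluorescence quenching readout, ex 480/em 530 nm | Replication: Singlicate | Incubation: 15 min preincubation plus 25 min reaction at 25 °C | Evaluation: Percent inhibition from optical density relative to buffer-blank wells | Benchmarks: DMSO with and without IMP-1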
# PKA-R1A act: PKA-R1A complex activation; P00514+P68181; PKA-R1A dissociation, Cy5-IP20 fluorescence polarization; scaled: DMSO 0%, 113 µM cGMP 100%; activation, % at 11.4 µM; hit rate 0.083% among 340,000; AID 504707;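 active = percent activation above the mean of all tested compounds plus 3 SD, cut at about 19% in these data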;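 note: higher means more PKAc released from R1A so a rise in polarization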
# MsrA inh: inhibitors of bovine MsrA; purified bovine MsrA, absorbance read-out; inhibition, % at 15.5 µM; hit rate 0.75% among 360,000; AID 651718;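 note: 0% = vehicle wells with enzyme and 100% = reference inhibitor wells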
# MsrA act confirm: confirmation of bovine methionine sulfoxide reductase A activators; shares compounds with MsrA act; purified bovine MsrA, absorbance read-out; activation, % at 10.6 µM; hit rate 12% among 1,000; AID 602270; in the data active = activation above about 4%;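 note: enzyme coupled to thioredoxin and thioredoxin reductase with NADPH; 0% = vehicle wells and 100% = reference activator wells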
# MsrA conf: confirmation of bovine MsrA inhibitors; shares compounds with MsrA inh; purified bovine MsrA, absorbance read-out; inhibition, % at 15.5 µM; hit rate 41% among 2,300; AID 651822;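 note: coupled to thioredoxin reductase with NADPH and selenocystamine and DMSO as substrate; 0% = vehicle only and 100% = full effect of reference inhibitor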
# Active calls of the source: *; x = no result given. An excerpt weighted towards active compounds, which were near 2.1% of everything screened. Cut-off read from the data, not from the text of the source, unless noted: active = inhibition above about 4.5%; inactive = the rest.
SMILES,PKA-R2B activ,MsrA act,VIM-2 inh,IMP-1 inhibitor,PKA-R1A act,MsrA inh,MsrA conf,others
COC(=O)CC/C(O)=C1\C(=O)CC(C)(C)CC1=Nc1ccccc1OC,-15,-1,-3,-1,-2,1,x,
COc1ccc(/C=N/N=C2/NC(=O)C(CC(=O)O)S2)cc1OCc1ccc(Cl)cc1Cl (stereo unspecified),-8,-4,-2,-3,-1,2,x,
Cc1cc(C)cc(C(=O)N2CCCCC2)c1,-6,0,x,x,3,0,x,
O=C1C(Cl)=C(Nc2ccc(O)cc2)C(=O)c2ccccc21,0,9.2*,0,-4,-8,17*,12*,MsrA act confirm=7.0*
COc1ccccc1N/C=C/C(=C(C#N)C#N)N(C)C,-6,-4,2,1,-7,5.5*,3,
CCn1c(Sc2nc(C)nc3scc(-c4cccs4)c23)n[nH]c1=O,-10,-7,4,-1,-1,10*,10.0*,
CC(=O)c1ccc(NC(=O)c2ccc([N+](=O)[O-])o2)cc1,0,9.1*,-3,-4,6,11*,5.7*,MsrA act confirm=2
Cc1ccc[n+](/C(=C\C(=C=[N-])C#N)C(=O)c2ccc(Cl)cc2)c1,11,-6,-3,-1,1,4.8*,5.0*,
CN(C)C(/C=C/Nc1ccccc1F)=C(C#N)C#N,-10,-2,-1,-1,0,1,x,
N#Cc1cccnc1N1CCN(C(=O)c2[nH]c(C(F)(F)F)nc2-c2ccccc2)CC1,x,-1,x,x,x,0,x,
O=C(CN1CCOCC1)Nc1ccc([N+](=O)[O-])cc1Br,-5,-2,-1,-1,-7,1,x,
CC(=O)OCC(=O)Nc1ccc(N=Nc2ccccc2)cc1,-6,-6,-2,-4,-2,5.9*,4,
COc1ccc(S(=O)(=O)Oc2cccc(/C=N/N=C3/NC(=O)C(CC(=O)O)S3)c2)cc1 (stereo unspecified),-7,-3,3,0,3,5.2*,2,
Cc1cccc(S(=O)(=O)N(C)C[C@H]2OCc3cnnn3CCCC(=O)N([C@H](C)CO)C[C@@H]2C)c1,-5,6,x,x,4,-1,x,
COc1ccc(Nc2ccc(C(F)(F)F)cc2[N+](=O)[O-])cn1,-2,13*,-4,-3,1,24*,18*,MsrA act confirm=1
Cc1cc(C(=O)O)ccc1-c1ccc(/C=N/n2cnnc2)o1,4,8.4*,1,-2,-4,9.2*,6.5*,MsrA act confirm=-6
COc1ccc(-n2nnnc2C(c2cc3ccccc3o2)N2CCN(C/C=C/c3ccccc3)CC2)cc1 (stereo unspecified),x,-2,x,x,x,-1,x,
O=C1C(C=NCCCn2ccnc2)=C(O)c2ccccc21,8,-9,1,-3,-8,4.7*,2,
O=C(CN1C(=O)S/C(=C/c2ccccn2)C1=O)N1CCOCC1,-5,-6,-2,-1,-4,5.3*,4.8*,
CC(C)Cc1csc(=S)[nH]1,-4,7,x,x,-8,3,x,
O=S(=O)(Nc1cc(Sc2cccc3cccnc23)c(O)c2ccccc12)c1ccc(F)cc1,x,x,-4,-3,x,2,x,
Cc1c(C#N)c(N=CN(C)C)c(C(=O)c2ccccc2)n1-c1ccc(Br)cc1,-3,-9,-3,0,-9,5.3*,7.3*,
CCc1c(-c2ccccc2)ncn1CCc1ccccc1OC,x,x,x,x,x,0,x,
CCOC1=C2CN(S(=O)(=O)c3ccc(C)cc3)C(c3cccc(Cl)c3)CC2N(S(=O)(=O)c2ccc(C)cc2)C(c2ccncc2)C1 (stereo unspecified),x,x,x,x,x,0,x,
O=C(CN1C(=O)S/C(=C\c2ccccc2)C1=O)Nc1cc([N+](=O)[O-])ccc1O,0,-4,0,-2,-10,4.8*,4.6*,
SMILES,PKA-R2B activ,MsrA act,VIM-2 inh,IMP-1 inhibitor,PKA-R1A act,MsrA inh,MsrA conf,others
O=C(CN1C(=O)S/C(=C\c2ccccc2)C1=O)NC1CCS(=O)(=O)C1 (stereo unspecified),-8,-2,-1,-2,-9,5.3*,4,
COc1cccc(NC(=S)N2CCC(c3ccc(C)cc3)C2)c1 (stereo unspecified),1,-6,-3,-4,-2,2,x,
O=C(O)CSc1cc(NS(=O)(=O)c2ccc(Cl)cc2)c2ccccc2c1O,5,7.8*,2,2,3,9.5*,0,MsrA act confirm=0
Cc1ccc(O)c(CNc2nccs2)c1,7,-2,-1,-1,-4,-1,x,
O=C(CN1CCCCCC1)Nc1ccc([N+](=O)[O-])cc1Br,0,-6,-3,-3,-7,4.8*,7.2*,
CN1CCN(C(=O)c2c(NC(=O)c3ccco3)sc3c2CCC(C(C)(C)C)C3)CC1 (stereo unspecified),1,-4,-1,-1,-14,-1,x,
CC(Sc1nc2ccccc2c(=O)n1CC1CCCO1)C(=O)N(C)c1ccccc1 (stereo unspecified),-4,-3,x,x,-2,0,x,
O=C1C(C=NCCCN2CCCC2=O)=C(O)c2ccccc21,3,-2,-2,-2,5,5.2*,3,
COc1ccc(OC)c(/C=N/NC2=NS(=O)(=O)c3ccccc32)c1,1,0,-3,-4,6,3,x,
C[C@H](O)[C@@H]1CN2CCc3ccc(-c4ccc5c(c4)OCO5)cc3[C@@H]2C[C@@H]1N(C)Cc1cc(Cl)cc(Cl)c1,x,x,x,x,x,0,x,
COC(=O)[C@]12C[C@H](CC(=O)N3CCOCC3)C(=O)N(Cc3ccccc3)C1=C[C@H](C1CCCC1)O[C@@H]2C,x,x,x,x,x,0,x,
CCCc1cc(C(=O)OC)c(NC(=O)CCCC(=O)O)s1,0,-6,-5,-6,4,1,x,
O=C(COC(=O)CCc1ccccc1)Nc1ccc(F)cc1Cl,3,-9,1,-1,-22,-1,x,
COc1ccc(/C=N/N=C2/NC(=O)C(CC(=O)O)S2)cc1OCc1ccccc1Cl (stereo unspecified),-7,-10,-4,-2,-1,6.5*,6.4*,
COc1ccc(/C=N/NC2=NS(=O)(=O)c3ccccc32)cc1OC(C)=O,-6,15*,-4,0,-3,5.4*,4,MsrA act confirm=-4
CN(C)/C=C/c1oc2ccc(O)cc2c1[N+](=O)[O-],-1,-5,-5,-6,-16,5.5*,4,
CCN(CC)c1nc(N)c2c(N)n(-c3ccccc3C)c(=S)c(C#N)c2c1C#N,2,-13,3,-3,-11,8.0*,9.3*,
CC1(C(=O)NS(=O)(=O)c2cccc(Cl)c2)CCN1C(=O)CC1CCCC1 (stereo unspecified),x,-3,x,x,x,-1,x,
CCOC(=O)C1=C(C(=O)OCC)C2N(Cc3ccc(C#N)cc3)c3ccccc3[C@@]23C[C@@H](C(=O)OC)N(S(=O)(=O)c2ccc(C)cc2)C3=N1 (stereo partly specified),x,x,x,x,x,2,x,
